From ChEMBL document CHEMBL3414422, “Synthesis of new steroidal inhibitors of P-glycoprotein-mediated multidrug resistance and biological evaluation on K562/R7 erythroleukemia cells” (J Med Chem, 2015)

What was measured:
K562/R7 = assay: Inhibition of p-gp (unknown origin) in doxorubicin-resistant human K562/R7 cells assessed as increase in daunorubicin accumulation measured as fluorescence ratio at 10 uM incubated for 1 hr with 10 uM daunorubicin by flow cytometry relative to control; type: cell-based
Outline: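 Resistant K562/R7 cells ([…]) incubated 1 h at 37 °C in RPMI 1640 with daunorubicin 10 µM, with or without steroid at 10 µM; intracellular fluorescence read by flow cytometry. Accumulation index = daunorubicin fluorescence ratio with/without modulator. Cyclosporin A as positive control. Duplicates, at least three separate experiments.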

[1] = Intrinsic cytotoxicity against human K562 cells assessed as cell survival […] by MTT assay; type: cell-based; details: read-out: Survival

| SMILES | Ratio (K562/R7) | viability [1] [%] |
| --- | --- | --- |
| COC(=O)CCC(C)[C@H]1CC[C@H]2[C@@H]3[C@H](O[C@@H]4CCCCO4)C[C@@H]4CC(=O)CC[C@]4(C)[C@H]3C[C@H](OC(=O)c3ccccc3)[C@]12C (some centres undefined) | 2.9 | 51.3 |
| CC(=O)[C@H]1CC[C@H]2[C@H]3[C@H]([C@H](O[C@@H]4CCCCO4)C[C@]12C)[C@@]1(C)CCC(=O)C[C@H]1C[C@H]3OC(=O)c1ccccc1 | 2.9 | 80.8 |
